# Measured values published in ChEMBL document CHEMBL3396970, “Synthesis and biological evaluation of novel 2,3-disubstituted quinoxaline derivatives as antileishmanial and antitrypanosomal agents” (Eur J Med Chem, 2015).
# Assays:
# Leishmania amazonensis = test: Antileishmanial activity against promastigote stage of Leishmania amazonensis WHOM/BR/75/JOSEFA after 72 hrs by hemocytometry; format: functional, organism-based
# Trypanosoma cruzi [1] = test: Antitrypanosomal activity against epimastigote stage of Trypanosoma cruzi Y after 96 hrs by hemocytometry; format: functional, organism-based
# Summary of the method: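 Log-phase parasites (promastigotes 3-day, Warren's medium + 10% FBS, 25°C; epimastigotes 4-day, LIT + 10% FBS, 28°C) seeded at 1 × 10^6 cells/mL with compound (0.1-100 µM; DMSO ≤1%). Promastigotes read at 72 h, epimastigotes at 96 h, by hemocytometer counting. IC50 by nonlinear regression.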
# Trypanosoma cruzi [2] = test: Antitrypanosomal activity against trypomastigote stage of Trypanosoma cruzi Y infected in monkey LLC-MK2 cells after 96 hrs by Pizzi-Brener method; format: functional, organism-based
# [3] = Selectivity ratio of CC50 for mouse J774A1 cells to IC50 for promastigote stage of Leishmania amazonensis WHOM/BR/75/JOSEFA; format: ADME, cell-based, J774.A1; conditions: read-out: Ratio CC50/IC50
# [4] = Selectivity ratio of CC50 for monkey LLC-MK2 cells to IC50 for epimastigote stage of epimastigote stage of Trypanosoma cruzi Y; format: ADME, cell-based; conditions: read-out: Ratio CC50/IC50
# [5] = Selectivity ratio of CC50 to IC50 for promastigote stage of Leishmania amazonensis WHOM/BR/75/JOSEFA; set-up: reference not given here
# [6] = Selectivity ratio of CC50 for monkey LLC-MK2 cells to IC50 for epimastigote stage of epimastigote stage of Trypanosoma cruzi Y
IC50 (Leishmania amazonensis) [µM],IC50 (Trypanosoma cruzi [1]) [µM],EC50 (Trypanosoma cruzi [2]) [µM],SMILES,selectivity ratio [3],selectivity ratio [4],selectivity ratio [5],selectivity ratio [6]
> 100,> 100,> 50,CSc1nc2ccc(Br)cc2nc1NCCO,–,–,–,–
69.2,90.9,> 50,COc1ccc2nc(S(C)(=O)=O)c(NCCO)nc2c1,3.7,2.6,3.7,2.6
31.5,43.8,> 50,COc1ccc(-c2nc3ccc(Cl)cc3nc2-c2ccccc2)cc1,9.5,6.5,9.5,6.5
25.2,41.8,> 50,CCCCNc1nc2cc(Br)ccc2nc1SC,5.1,0.9,5.1,0.9
> 100,> 100,–,COc1ccc2nc(-c3ccccc3)c(SC)nc2c1,–,–,–,–
21.1,> 100,–,c1ccc(-c2nc3ccccc3nc2-c2ccccc2)cc1,–,–,–,–
96.2,> 100,> 50,CSc1nc2ccccc2nc1NCCO,2.9,–,2.9,–
73.6,> 100,> 50,CS/C(=C/[N+](=O)[O-])NCCCCO,11.1,–,11.1,–
21.9,70.1,–,CS/C(=C/[N+](=O)[O-])NC1CCCCC1,–,–,–,–
29.6,10.8,> 50,CSC(=C[N+](=O)[O-])SC,6,18.3,6,18.3
45.3,39.4,> 50,CSc1nc2ccc(Cl)cc2nc1Cl,22.1,16.1,22.1,16.1
40.5,> 100,–,COc1ccc(-c2nc3cc(OC)ccc3nc2-c2ccccc2)cc1,–,–,–,–
27.9,32,–,COc1cccc(N/C(=C\[N+](=O)[O-])SC)c1,–,–,–,–
93.6,38.7,> 50,COc1ccc2nc(Cl)c(SC)nc2c1,9.8,19.3,9.8,19.3
30.2,69.2,> 50,CCCCNc1nc2cc(OC)ccc2nc1SC,3.5,1.1,3.5,1.1
19.7,19.7,–,CS/C(=C/[N+](=O)[O-])Nc1ccc(F)cc1,–,–,–,–
42.8,83.6,> 50,COc1ccc2nc(N(C)C)c(SC)nc2c1,5.9,6.2,5.9,6.2
50.3,47.6,> 50,COc1ccc2nc(-c3ccccc3)c(NCCN3CCCCC3)nc2c1,0.9,3.8,0.9,3.8
20.9,29.4,> 50,CCCCNc1nc2ccc(OC)cc2nc1NCCCC,4.3,3.2,4.3,3.2
> 100,> 100,> 50,COc1ccc2nc(SC)c(NCCO)nc2c1,–,–,–,–
> 100,> 100,> 50,COc1ccc2nc(SC)c(Cl)nc2c1,–,–,–,–
22.2,83.4,> 50,Cc1ccc(-c2nc3cc(Cl)c(Cl)cc3nc2-c2ccccc2)cc1,3.2,1.3,3.2,1.3
36.2,49.5,> 50,CCCCNc1nc2cc(OC)ccc2nc1Cl,4.4,7.9,4.4,7.9
28.7,39,–,COc1ccc(N/C(=C\[N+](=O)[O-])SC)cc1,–,–,–,–
12.8,21.5,–,COc1ccc(-c2nc3ccccc3nc2-c2ccccc2)cc1,–,–,–,–
> 100,66.8,> 50,CCCCNc1nc2cc(OC)ccc2nc1-c1ccccc1,–,12.5,–,12.5

IC50 (Leishmania amazonensis) [µM],IC50 (Trypanosoma cruzi [1]) [µM],EC50 (Trypanosoma cruzi [2]) [µM],SMILES,selectivity ratio [3],selectivity ratio [4],selectivity ratio [5],selectivity ratio [6]
27.6,69.9,> 50,COc1ccc2nc(NCC(C)C)c(SC)nc2c1,6.7,1,6.7,1
26.9,95.7,> 50,COc1ccc2nc(SC)c(NCC(C)C)nc2c1,4.7,0.7,4.7,0.7
13.6,38.4,> 50,CCCCNc1nc2ccc(OC)cc2nc1NCc1ccccc1,3.6,0.6,3.6,0.6
35.9,25.2,> 50,COc1ccc2nc(N(C)C)c(S(C)(=O)=O)nc2c1,4.5,6.8,4.5,6.8
24.3,36,–,Cc1ccc(-c2nc3cc(Cl)ccc3nc2-c2ccccc2)cc1,–,–,–,–
5.7,39.2,> 50,Oc1ccc(-c2nc3ccccc3nc2-c2ccc(OCCN3CCCCC3)cc2)cc1,8.2,1,8.2,1
75.9,93.1,> 50,CCCCNc1nc2ccccc2nc1SC,1.9,1.2,1.9,1.2
5.3,54,> 50,Clc1cc2nc(-c3ccccc3)c(-c3ccccc3)nc2cc1Cl,38.5,8.7,38.5,8.7
8.9,35.7,–,Cc1ccc(-c2nc3ccccc3nc2-c2ccccc2)cc1,–,–,–,–
42.3,61.9,–,CS/C(=C/[N+](=O)[O-])Nc1ccc2c(c1)OCCO2,–,–,–,–
> 100,> 100,–,CSc1nc2ccccc2nc1-c1ccccc1,–,–,–,–
28.1,42.7,> 50,Clc1ccc2nc(-c3ccccc3)c(-c3ccccc3)nc2c1,6.6,6.1,6.6,6.1
> 100,52.3,> 50,CSc1nc2ccc(Cl)cc2nc1NC1CCCCC1,–,4.8,–,4.8
82.9,> 100,> 50,COc1ccc2nc(NCCO)c(SC)nc2c1,5,–,5,–
74.1,52.9,> 50,CSc1nc2ccccc2nc1Cl,13.5,8.1,13.5,8.1
41.5,67.3,–,CS/C(=C/[N+](=O)[O-])Nc1ccc(O)cc1,–,–,–,–
6.2,40.3,> 50,c1ccc(-c2nc3ccccc3nc2-c2ccc(OCCN3CCOCC3)cc2)cc1,8.7,4.6,8.7,4.6
> 100,90.1,> 50,CS/C(=C/[N+](=O)[O-])NCCCO,–,9.6,–,9.6
24.1,11.4,–,CS/C(=C/[N+](=O)[O-])Nc1ccccc1,–,–,–,–
57.9,47.8,> 50,CSc1nc2ccc(Br)cc2nc1Cl,7.4,9.2,7.4,9.2
21.3,25.8,> 50,CS/C(=C/[N+](=O)[O-])Nc1ccc(Cl)cc1,6.9,7.3,6.9,7.3
35.2,86.7,> 50,CCCCNc1nc2ccc(OC)cc2nc1SC,2.1,3.1,2.1,3.1
21.5,41,> 50,COc1ccc2nc(SC)c(NC3CCCCC3)nc2c1,2.4,1.8,–,–
72.8,> 100,> 50,COc1ccc2nc(-c3ccccc3)c(NCCO)nc2c1,4.8,–,4.8,–
33,20.4,–,CS/C(=C/[N+](=O)[O-])Nc1ccc(Br)cc1,–,–,–,–
